Data: ChEMBL document CHEMBL2163243, “Metaproterenol, isoproterenol, and their bisdimethylcarbamate derivatives as human cholinesterase inhibitors” (J Med Chem, 2012)

Tests used:
Cholinesterase [1] = biological target: T1, Cholinesterase (Homo sapiens, UniProt P06276); test: Inhibition of human BChE D70G/T243M/G390V mutant atypical-fluoride resistant heterozygous variant using propionylthiocholine as substrate assessed as inhibition rate constant incubated up to 30 mins prior to substrate addition by Ellman's method
Summary of the method: (§1)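 BChE from heparinized human donor plasma (centrifuged supernatant, phenotyped), unpurified, diluted 150 - 300 times in phosphate buffer. Enzyme incubated ≤30 min with carbamate in 0.1 M phosphate buffer pH 7.4, 25 °C. Reaction stopped with PTCh (4.0 mM final) and residual activity read by Ellman (DTNB 0.3 mM final, 412 nm). At least three carbamate concentrations, at least two experiments. First-order constants from ln(v0/vi) vs time; ki = kmax/Ki.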
Target sequence in this assay (P06276 29-602 limits assumed): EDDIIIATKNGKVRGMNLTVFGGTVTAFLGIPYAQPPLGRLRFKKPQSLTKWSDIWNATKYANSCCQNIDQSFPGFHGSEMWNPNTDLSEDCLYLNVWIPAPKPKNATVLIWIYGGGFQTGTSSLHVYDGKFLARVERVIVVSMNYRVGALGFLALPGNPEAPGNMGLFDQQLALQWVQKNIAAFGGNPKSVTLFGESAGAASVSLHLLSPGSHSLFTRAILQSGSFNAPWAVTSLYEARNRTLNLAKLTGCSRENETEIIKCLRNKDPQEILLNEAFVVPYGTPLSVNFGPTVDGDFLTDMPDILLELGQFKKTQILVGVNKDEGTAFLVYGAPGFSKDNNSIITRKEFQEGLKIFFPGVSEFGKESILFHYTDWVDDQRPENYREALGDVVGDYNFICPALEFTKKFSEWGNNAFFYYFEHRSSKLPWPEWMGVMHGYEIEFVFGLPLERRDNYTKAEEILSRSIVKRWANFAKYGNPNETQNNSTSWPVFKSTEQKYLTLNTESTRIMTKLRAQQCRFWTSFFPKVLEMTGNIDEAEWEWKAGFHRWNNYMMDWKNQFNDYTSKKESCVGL

Cholinesterase [2] = biological target: T1, Cholinesterase; test: Inhibition of human BChE T243M/G390V mutant fluoride-resistant homozygous variant using propionylthiocholine as substrate by Ellman's method; details: TDE = time-dependent effect
Summary of the method: (§2)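 Reversible inhibition of plasma BChE (phenotyped donor plasma, diluted 150 - 300 times) measured at several PTCh concentrations, with and without inhibitor (0.5 mM - 10 mM). Ellman read-out at 412 nm, DTNB 0.3 mM final, 0.1 M phosphate pH 7.4, 25 °C. Ki,app per substrate concentration from the Hunter-Downs equation by linear regression. Y-intercept gives K(I) and x-intercept gives K(S).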
Target sequence in this assay (P06276 whole entry): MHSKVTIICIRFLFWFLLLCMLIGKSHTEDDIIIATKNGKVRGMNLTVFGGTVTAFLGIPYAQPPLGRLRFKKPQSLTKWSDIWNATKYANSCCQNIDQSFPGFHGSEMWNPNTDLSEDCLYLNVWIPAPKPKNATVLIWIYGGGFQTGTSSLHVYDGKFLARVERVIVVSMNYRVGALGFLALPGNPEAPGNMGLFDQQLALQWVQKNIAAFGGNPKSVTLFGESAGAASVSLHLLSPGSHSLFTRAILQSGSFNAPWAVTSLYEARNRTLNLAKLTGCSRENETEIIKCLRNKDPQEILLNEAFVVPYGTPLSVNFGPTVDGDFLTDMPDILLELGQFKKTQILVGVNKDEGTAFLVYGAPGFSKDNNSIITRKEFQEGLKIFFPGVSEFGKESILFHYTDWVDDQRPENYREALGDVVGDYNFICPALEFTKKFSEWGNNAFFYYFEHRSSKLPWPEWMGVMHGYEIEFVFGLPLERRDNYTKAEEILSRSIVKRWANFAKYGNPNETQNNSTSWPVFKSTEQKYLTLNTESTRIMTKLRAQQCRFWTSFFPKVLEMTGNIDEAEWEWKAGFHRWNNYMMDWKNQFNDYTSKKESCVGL

Cholinesterase [3] = biological target: Cholinesterase (Homo sapiens, UniProt P06276, D98G); test: Inhibition of human BChE D70G mutant atypical homozygous variant using propionylthiocholine as substrate assessed as inhibition rate constant incubated up to 30 mins prior to substrate addition by Ellman's method; summary of the method: as §1
Sequence of Cholinesterase (Homo sapiens, UniProt P06276, D98G) (P06276 29-602 D98G limits assumed): as the sequence (P06276 29-602 limits assumed) above, with D70G counted along it

Acetylcholinesterase [4] = biological target: T2, Acetylcholinesterase (Homo sapiens, UniProt P22303); test: Inhibition of human AChE using acetylthiocholine as substrate assessed as inhibition rate constant by Ellman's method
T2 sequence (P22303 whole entry): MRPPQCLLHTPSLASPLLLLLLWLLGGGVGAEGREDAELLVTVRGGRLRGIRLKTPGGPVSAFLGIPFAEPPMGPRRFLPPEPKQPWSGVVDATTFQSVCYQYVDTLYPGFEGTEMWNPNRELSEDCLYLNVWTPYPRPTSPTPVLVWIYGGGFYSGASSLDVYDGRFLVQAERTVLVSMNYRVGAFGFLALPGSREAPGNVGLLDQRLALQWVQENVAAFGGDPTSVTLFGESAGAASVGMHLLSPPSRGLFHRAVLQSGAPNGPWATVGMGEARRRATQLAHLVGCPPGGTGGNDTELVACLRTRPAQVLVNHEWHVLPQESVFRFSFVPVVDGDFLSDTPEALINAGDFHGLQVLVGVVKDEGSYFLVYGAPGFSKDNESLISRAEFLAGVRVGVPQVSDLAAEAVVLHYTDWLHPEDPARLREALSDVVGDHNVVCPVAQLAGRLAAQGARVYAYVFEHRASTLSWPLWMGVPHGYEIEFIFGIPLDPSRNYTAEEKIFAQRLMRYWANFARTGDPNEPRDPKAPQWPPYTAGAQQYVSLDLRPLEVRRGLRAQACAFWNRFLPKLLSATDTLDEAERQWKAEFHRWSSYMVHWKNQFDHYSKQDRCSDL

Cholinesterase [5] = biological target: T1, Cholinesterase; test: Inhibition of human BChE usual homozygous variant using propionylthiocholine as substrate by Ellman's method; details: TDE = time-dependent effect; summary of the method: as §2
Target sequence in this assay (P06276 whole entry): as the sequence (P06276 whole entry) above

Cholinesterase [6] = biological target: T1, Cholinesterase; test: Inhibition of human BChE D70G mutant atypical homozygous variant using propionylthiocholine as substrate by Ellman's method; details: TDE = time-dependent effect; summary of the method: as §2
Target sequence in this assay (P06276 whole entry): as above

Cholinesterase [7] = biological target: Cholinesterase (Homo sapiens, UniProt P06276, T271M/G418V); test: Inhibition of human BChE T243M/G390V mutant fluoride-resistant homozygous variant using propionylthiocholine as substrate assessed as inhibition rate constant incubated up to 30 mins prior to substrate addition by Ellman's method; summary of the method: as §1
Sequence of Cholinesterase (Homo sapiens, UniProt P06276, T271M/G418V) (P06276 29-602 T271M/G418V limits assumed): as the sequence (P06276 29-602 limits assumed) above, with T243M, G390V counted along it

Cholinesterase [8] = biological target: T1, Cholinesterase; test: Inhibition of human BChE D70G mutant usual-atypical heterozygous variant using propionylthiocholine as substrate assessed as inhibition rate constant incubated up to 30 mins prior to substrate addition by Ellman's method; summary of the method: as §1
Target sequence in this assay (P06276 29-602 limits assumed): as the sequence (P06276 29-602 limits assumed) above

Cholinesterase [9] = biological target: T1, Cholinesterase; test: Inhibition of human BChE usual homozygous variant using propionylthiocholine as substrate assessed as inhibition rate constant incubated up to 30 mins prior to substrate addition by Ellman's method; summary of the method: as §1
Target sequence in this assay (P06276 29-602 limits assumed, stated change not applied): as the sequence (P06276 29-602 limits assumed) above

Cholinesterase [10] = biological target: T1, Cholinesterase; test: Inhibition of human BChE D70G mutant usual-atypical heterozygous variant using propionylthiocholine as substrate by Ellman's method; details: TDE = time-dependent effect; summary of the method: as §2
Target sequence in this assay (P06276 whole entry): as the sequence (P06276 whole entry) above

Cholinesterase [11] = biological target: T1, Cholinesterase; test: Inhibition of human BChE D70G/T243M/G390V mutant atypical-fluoride resistant heterozygous variant using propionylthiocholine as substrate by Ellman's method; details: TDE = time-dependent effect; summary of the method: as §2
Target sequence in this assay (P06276 whole entry): as above

Acetylcholinesterase [12] = biological target: T2, Acetylcholinesterase; test: Inhibition of human AChE using acetylthiocholine as substrate by Ellman's method
Homo sapiens [13] = organism: Homo sapiens; test: Selectivity ratio of apparent dissociation constant for enzyme-inhibitor complex for human AChE to apparent dissociation constant for enzyme-inhibitor complex for human BChE T243M/G390V mutant fluoride-resistant homozygous variant
Summary of the method: (§3)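 Human plasma BChE (phenotyped variants) and hemolysed erythrocyte AChE were used unpurified, with plasma diluted 150-300x and erythrocytes 600x. Activity was read by the Ellman method at 412 nm (DTNB 0.3 mM final) in 0.1 M phosphate, pH 7.4, 25 °C. Substrate was PTCh for BChE and ATCh for AChE, each at several concentrations, with inhibitor at 0.5-10 mM. Ki is the y-intercept of a Hunter-Downs linear regression.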

Homo sapiens [14] = organism: Homo sapiens; test: Selectivity ratio of apparent dissociation constant for enzyme-inhibitor complex for human AChE to apparent dissociation constant for enzyme-inhibitor complex for human BChE D70G mutant atypical homozygous variant; summary of the method: as §3
Cholinesterase [15] = biological target: T1, Cholinesterase; test: Binding affinity to human BChE D70G mutant atypical homozygous variant relative to terbutaline
Target sequence in this assay (P06276 whole entry): as above

Row | SMILES | Carbamylation rate constant (ki) (Cholinesterase [1]) [×10³ /M/min] | inhibition (Cholinesterase [2]) | bimolecular inhibition rate constant (ki) (Cholinesterase [3]) [×10³ /M/min] | Inhibition rate constant (Acetylcholinesterase [4]) [×10³ /M/min] | inhibition (Cholinesterase [5]) | inhibition (Cholinesterase [6]) | bimolecular inhibition rate constant (ki) (Cholinesterase [7]) [×10³ /M/min] | bimolecular inhibition rate constant (ki) (Cholinesterase [8]) [×10³ /M/min] | bimolecular inhibition rate constant (ki) (Cholinesterase [9]) [×10³ /M/min] | inhibition (Cholinesterase [10]) | inhibition (Cholinesterase [11]) | Ki (Acetylcholinesterase [12]) [µM] | Selectivity ratio (Homo sapiens [13]) | Selectivity ratio (Homo sapiens [14]) | Ratio (Cholinesterase [15])
1 | CC(C)NCC(O)c1cc(OC(=O)N(C)C)cc(OC(=O)N(C)C)c1.Cl (racemic) | 440 | tde | 40 | 2.3 | tde | tde | 600 | 1400 | 2200 | tde | tde | 710 |  |  | 
2 | CC(C)NCC(O)c1ccc(OC(=O)N(C)C)c(OC(=O)N(C)C)c1.Cl (racemic) | 87 | tde | 21 | 2.5 | tde | tde | 140 | 160 | 200 | tde | tde | 1400 |  |  | 
3 | CC(C)NCC(O)c1cc(O)cc(O)c1 (racemic) |  |  |  |  |  |  |  |  |  |  |  |  | 4 | 4 | 
4 | CC(C)NC[C@H](O)c1cc(OC(=O)N(C)C)cc(OC(=O)N(C)C)c1.Cl | 550 |  | 76 | 4.7 |  |  | 1100 | 2200 | 3200 |  |  | 390 |  |  | 
5 | CC(C)NC[C@H](O)c1ccc(OC(=O)N(C)C)c(OC(=O)N(C)C)c1.Cl | 100 |  | 31 | 2.7 |  |  | 150 | 210 | 340 |  |  | 1200 |  |  | 
6 | CC(C)NCC(O)c1ccc(O)c(O)c1 (racemic) |  |  |  |  |  |  |  |  |  |  |  |  | 4 | 4 | 2
